The values below come from ChEMBL document CHEMBL1156266, “Antisense oligonucleotides containing conformationally constrained 2',4'-(N-methoxy)aminomethylene and 2',4'-aminooxymethylene and 2'-O,4'-C-aminomethylene bridged nucleoside analogues show improved potency in animal models” (J Med Chem, 2010).

Structures are written as SMILES.

The nature of data set [1]: Reduction in PTEN mRNA expression in mouse bEND.3 cells after 24 hrs by qRT-PCR analysis. Format: functional, cell-based. As to conditions: BEND3, 24 h. The essentials:
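bEnd.3 cells in DMEM/10% FBS, seeded at 1 × 10^4 cells/well the day before. Transfected 4 h at 37 °C with Lipofectin 3 μg/mL in OptiMEM, eight 1:2 dilutions (40 nM to 312.5 pM), then refed with complete medium for 24 h. PTEN RNA by qRT-PCR, normalized to cyclophilin A, as % untreated control. Triplicate plates. IC50 from sigmoidal fit, top 100%, bottom 0%.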

Data set [2] relates to Mus musculus. Put plainly: Hepatotoxicity in BALB/c mouse assessed as increase in liver ALT level at 0.5 to 14.6 mg/kg, ip administered twice a week for 3 weeks measured after 72 hrs of last dose. It counts as toxicity, organism-based. Also on record: dose 0.5-14.6 mg/kg, route intraperitoneal. To be noted: in vivo. The essentials: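 Male 6-week-old Balb/c mice dosed ip in PBS twice weekly for 3 weeks: 0.7–23 mg/kg (four levels) or 0.5–14.6/14.8 mg/kg. Killed 72 h after final dose. Plasma from cardiac-puncture blood, ALT on clinical bioanalyzer. Errors are SD.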

The test system of data set [3] is Mus musculus. Nature of the data set: Toxicity in BALB/c mouse assessed as effect on body weight at 0.5 to 14.6 mg/kg, ip administered twice a week for 3 weeks measured after 72 hrs of last dose. Format: organism-based. Also noted: dose 0.5-14.6 mg/kg, route intraperitoneal. To be noted: in vivo. Put shortly: (§1)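 Male Balb/c mice, ip ASO in PBS twice weekly for 3 weeks at four dose levels. Body weight recorded before each dose. Killed 3 days after last dose. Organ weights normalized to body weight, expressed relative to the saline-treated group.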

The next data set relates to Liver. Put plainly: Drug level in BALB/c mouse liver assessed per gram of tissue at 37 mg/kg, ip administered once a week for 3 weeks measured after 72 hrs of last dose. Format: ADME, organism-based. Also noted: dose 37 mg/kg, route intraperitoneal. As to conditions: in vivo.
The subject of data set [4] is Mus musculus. Nature of the data set: Reduction in PTEN mRNA expression in ip dosed BALB/c mouse liver administered twice a week for 3 weeks measured after 72 hrs of last dose by RT-PCR analysis. It counts as functional. Put shortly:
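Male Balb/c mice, 6-week-old, ASO in PBS ip twice weekly for 3 weeks, four dose levels. Killed 72 h after last dose. Liver homogenized in guanidine isothiocyanate buffer, RNA column-purified. PTEN RNA by fluorescence qRT-PCR, normalized to cyclophilin A. Errors are SD.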

The test system of data set [5] is Mus musculus. Put plainly: Toxicity in BALB/c mouse assessed as increase in liver weight at 0.5 to 14.6 mg/kg, ip administered twice a week for 3 weeks measured after 72 hrs of last dose. Also on record: dose 0.5-14.6 mg/kg, route intraperitoneal. As to conditions: in vivo. It counts as organism-based. The essentials: as §1

The IC50 is the midpoint of a concentration-inhibition curve. Higher therefore signals a need for much substance. Broadly, the ED50 is the midpoint of the dose-response relation.

On to `Cc1cn([C@@H]2O[C@]3(CO)CO[C@@H]2[C@@H]3OP(O)(=S)OC[C@]23CC([C@H](n4cc(C)c(=O)[nH]c4=O)O2)[C@@H]3OP(O)(=S)OC[C@H]2O[C@@H](n3cc(C)c(=O)[nH]c3=O)C[C@@H]2OP(O)(=S)OC[C@H]2O[C@@H](n3cnc4c(N)ncnc43)[C@H](O)[C@@H]2OP(O)(=S)OC[C@H]2O[C@@H](n3cnc4c(=O)[nH]c(N)nc43)[C@H](O)[C@@H]2OP(O)(=S)OC[C@H]2O[C@@H](n3ccc(N)nc3=O)[C@H](O)[C@@H]2OP(O)(=S)OC[C@H]2O[C@@H](n3cnc4c(N)ncnc43)[C@H](O)[C@@H]2OP(O)(=S)OC[C@H]2O[C@@H](n3ccc(N)nc3=O)[C@H](O)[C@@H]2OP(O)(=S)OC[C@H]2O[C@@H](n3cc(C)c(=O)[nH]c3=O)C[C@@H]2OP(O)(=S)OC[C@H]2O[C@@H](n3cnc4c(=O)[nH]c(N)nc43)[C@H](O)[C@@H]2OP(O)(=S)OC[C@H]2O[C@@H](n3cnc4c(=O)[nH]c(N)nc43)[C@H](O)[C@@H]2OP(O)(=S)OC[C@H]2O[C@@H](n3ccc(N)nc3=O)[C@H](O)[C@@H]2OP(O)(=S)OC[C@]23CO[C@@H]([C@H](n4cc(C)c(N)nc4=O)O2)[C@@H]3OP(O)(=S)OC[C@]23CC([C@H](n4cc(C)c(=O)[nH]c4=O)O2)[C@@H]3O)c(=O)nc1N` (stereo partly specified), for which the IC50 in data set [1] is 1.3 nM. The Activity entry in the data set with Mus musculus [2], in the data set on Mus musculus [3] and in the data set with Mus musculus [5] was “Toxic” each time. The same compound returned a Drug uptake in the data set with Liver of 30 µg/g. In the data set with Mus musculus [4], this compound returned an ED50 of 3 mg/kg.
